Reference: article PMC7442178 (Biochemical engineering journal, 2019)
Residues, ends and D or L forms follow the SMILES beside them. *: point of attachment. AMC = Cc1cc(=O)oc2cc(N*)ccc12; Cbz = O=C(OCc1ccccc1)*

Columns and labels:
DUBs in HeLa lysates = experiment: DUB-mediated hydrolysis of peptide reporters in HeLa lysates; format: biochemical; settings: for V/K value (Vmax/Km): HeLa lysates 4 mg/mL, DMSO curves, Michaelis-Menten parameters
Summary of the method: (§1)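 Lysates (4 mg/mL protein, by NanoDrop) came from M-PER extraction of PBS-washed HeLa or OPM2 cells, clarified at 14,000 × g. Lysates were pre-treated 1 h with 20 or 50 μM PR-619 or DMSO, in 50 mM HEPES pH 7.4, 150 mM NaCl, 2 mM DTT, 0.02% Tween-20. Released AFC or AMC was read every 30 min for 6 h at 30°C. Rates were calibrated, and Km and vmax came from Michaelis-Menten fits.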

[1] = test system: DUBs in intact OPM2 cells; experiment: Direct visualization of DUB activity in intact OPM2 cells; format: cell-based; settings: 50 μM peptide, 120 minutes, 37°C, DAPI filter
[2] = test system: DUBs in intact HeLa cells; experiment: Enzyme-substrate kinetics in intact HeLa cells; format: cell-based
DUBs in OPM2 lysates = experiment: DUB-mediated hydrolysis of peptide reporters in OPM2 lysates; format: biochemical
Summary of the method: as §1

intact cells = settings: cited from earlier work
[3] = cited from earlier work

Ac-RWVRVpGO(FAM)WIRQ-LVLRLRGG-AFC [Peptide 2]
Effect of DUB inhibition (PR-619) on rate data of the reporter (DUBs in HeLa lysates; HeLa lysates pre-treated 1 h with 0, 20, 50 μM PR-619): did not result in a significant effect

Ac-RWVRVpGO(FAM)WIRQ-LRGG-AFC [Peptide 1]
V/K value (Vmax/Km) (DUBs in HeLa lysates): 0.00212 min⁻¹ | Intracellular fluorescence signal from DUB-mediated hydrolysis [1]: showed an increase in intracellular fluorescence | Si,max, intracellular saturation concentration (model) ([2]; calculated from a, b, c, d, nintact with Eq. 7, HeLa cells): 1.28 µM | S0,50, external solution concentration at half-saturation level (model) ([2]; calculated from a, b, c, d, nintact with Eq. 8, HeLa cells): 55.1 µM | nintact (Hill coefficient) ([2]; intact HeLa cells, Hill model fit): 6.8 | (V/K) intact ([2]; intact HeLa cells, from Hill parameters, unit not given): 1.38*10^−5 | Uninhibited reaction rates in OPM2 lysates, comparison (DUBs in OPM2 lysates; OPM2 lysates 4 mg/mL, no inhibitor, p<10^−4): significantly higher than Peptide 3

N#CSc1cc(SC#N)c(N)nc1N [PR-619]
Inhibition of DUB activity (residual activity) (DUBs in HeLa lysates; lysates treated with 50 μM PR-619, pre-treatment 1 h, HeLa lysates): incomplete inhibition | Inhibition of DUB activity (residual activity) (DUBs in OPM2 lysates; lysates treated with 50 μM PR-619, pre-treatment 1 h, OPM2 lysates): incomplete inhibition

Cc1cc(=O)oc2cc(NC(=O)CNC(=O)CNC(=O)[C@H](CCCNC(=N)N)NC(=O)[C@H](CC(C)C)NC(=O)OCc3ccccc3)ccc12 [Peptide 3, Z-Leu-Arg-Gly-Gly-AMC] (Cbz-LRGG-{AMC})
V/K value (Vmax/Km) (DUBs in HeLa lysates): 0.00021 min⁻¹ | Intracellular fluorescence signal from DUB-mediated hydrolysis [1]: did not produce a detectable signal | Reaction rates in intact cells ([2]; intact HeLa cells incubated with varying peptide concentrations for 6 h): not significantly different from zero

RWVRVpGRWIRQ [RWRWR]
Incubation time sufficient to deliver the CPP into intact cells (intact cells): 10 min | Time to penetrate intact cells (intact cells): ≤ 10 min | half-life in HeLa lysates [3]: 7 h
